This is an account of results in ChEMBL document CHEMBL3297709, “High affinity ligands and potent antagonists for the α1D-adrenergic receptor. Novel 3,8-disubstituted [1]benzothieno[3,2-d]pyrimidine derivatives” (Eur J Med Chem, 2014).

In test [1] the target is T1, Alpha-1B adrenergic receptor (Rattus norvegicus) (UniProt P15823).
T1 sequence (whole entry): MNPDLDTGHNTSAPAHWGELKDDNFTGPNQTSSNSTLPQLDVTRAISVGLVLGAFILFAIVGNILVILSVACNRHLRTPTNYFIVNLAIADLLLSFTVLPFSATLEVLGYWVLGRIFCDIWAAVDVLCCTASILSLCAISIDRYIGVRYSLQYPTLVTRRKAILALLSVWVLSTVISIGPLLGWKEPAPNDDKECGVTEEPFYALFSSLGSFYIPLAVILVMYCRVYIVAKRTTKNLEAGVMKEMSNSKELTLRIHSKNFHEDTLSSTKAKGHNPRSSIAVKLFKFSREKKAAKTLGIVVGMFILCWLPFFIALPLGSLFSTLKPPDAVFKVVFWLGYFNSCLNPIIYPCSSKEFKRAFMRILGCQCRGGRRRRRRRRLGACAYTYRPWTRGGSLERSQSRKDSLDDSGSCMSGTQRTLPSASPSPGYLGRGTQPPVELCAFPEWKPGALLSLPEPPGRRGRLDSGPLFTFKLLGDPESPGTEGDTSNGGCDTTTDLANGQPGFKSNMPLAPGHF
The test can be described thus: Antagonist activity at alpha1B adrenoceptor in Wistar rat spleen assessed as phenylephrine induced contractions. Summed up: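 Wistar rat spleen strips under 1 g resting tension, equilibrated 2 h, with 4 µM (±)-propranolol to block β-adrenoceptors. Cumulative phenylephrine curves measured isometrically at 30 min intervals, first discarded, second as control. Antagonist incubated 30–60 min before repeat curve. pKb from ED50 dose ratio via pKb = log(DR-1) - log[B]; mean ± SE of 4–5 experiments.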

In test [2] the target is T2, Alpha-1A adrenergic receptor (Rattus norvegicus) (UniProt P43140).
T2 sequence (whole entry): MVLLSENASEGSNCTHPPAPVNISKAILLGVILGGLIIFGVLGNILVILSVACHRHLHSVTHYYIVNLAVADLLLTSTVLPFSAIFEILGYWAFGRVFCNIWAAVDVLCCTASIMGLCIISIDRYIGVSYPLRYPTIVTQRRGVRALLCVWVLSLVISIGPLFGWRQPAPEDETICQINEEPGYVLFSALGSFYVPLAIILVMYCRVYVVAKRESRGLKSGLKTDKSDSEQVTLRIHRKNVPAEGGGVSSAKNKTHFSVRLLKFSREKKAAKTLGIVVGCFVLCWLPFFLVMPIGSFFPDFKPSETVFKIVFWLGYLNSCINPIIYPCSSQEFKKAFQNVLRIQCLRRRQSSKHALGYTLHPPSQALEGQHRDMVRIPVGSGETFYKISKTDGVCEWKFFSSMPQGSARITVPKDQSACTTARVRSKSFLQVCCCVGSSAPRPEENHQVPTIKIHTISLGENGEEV
Kind of test: Antagonist activity at alpha1A adrenoceptor in Wistar rat vas deferens assessed as noradrenaline induced contractions. Summed up: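 Male Wistar rat (275-300 g) prostatic vas deferens in 20 mL organ bath, physiological salt solution, 37 °C, 5% CO2:95% O2, pH 7.4. Primed twice with 10 µM (-)-NA, 45 min wash/equilibration, then cumulative (-)-NA curve recorded isotonically. Antagonist incubated 30–60 min before repeat curve. pKb = log(DR-1) - log[B] from ED50 ratio; mean ± SE of 4–5 experiments.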

Test [3] deals with T3, Alpha-1D adrenergic receptor (Rattus norvegicus) (UniProt P23944).
T3 sequence (whole entry): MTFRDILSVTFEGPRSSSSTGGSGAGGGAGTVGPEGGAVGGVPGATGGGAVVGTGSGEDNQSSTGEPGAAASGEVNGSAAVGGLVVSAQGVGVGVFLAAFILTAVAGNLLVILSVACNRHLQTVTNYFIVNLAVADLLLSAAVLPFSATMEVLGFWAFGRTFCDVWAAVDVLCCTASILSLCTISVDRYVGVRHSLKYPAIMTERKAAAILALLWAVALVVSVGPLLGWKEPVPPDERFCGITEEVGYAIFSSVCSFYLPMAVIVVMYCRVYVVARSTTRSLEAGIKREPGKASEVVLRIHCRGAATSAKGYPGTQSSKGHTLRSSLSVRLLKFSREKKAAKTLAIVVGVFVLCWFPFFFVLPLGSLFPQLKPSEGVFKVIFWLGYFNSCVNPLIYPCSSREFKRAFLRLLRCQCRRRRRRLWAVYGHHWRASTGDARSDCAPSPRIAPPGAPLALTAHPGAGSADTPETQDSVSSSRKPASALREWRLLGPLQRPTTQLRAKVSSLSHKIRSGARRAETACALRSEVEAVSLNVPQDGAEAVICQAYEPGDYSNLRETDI
Kind of test: Antagonist activity at alpha1D adrenoceptor in Wistar rat thoracic aorta assessed as noradrenaline induced contractions. Summed up: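 Endothelium-denuded helicoidal thoracic aorta strips (15 x 3 mm) from male Wistar rats, Krebs solution, 1 g tension, ≥2 h equilibration. Cumulative (-)-NA curves recorded isometrically at 1 h intervals, third as control. Antagonist equilibrated 60 min before fourth curve. NA solutions held 0.05% Na2S2O4. pKb = log(DR-1) - log[B]; mean ± SE of 4–5 experiments.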

Test [4] deals with T4, Alpha-1D adrenergic receptor (Homo sapiens, UniProt P25100).
T4 sequence (P25100 whole entry): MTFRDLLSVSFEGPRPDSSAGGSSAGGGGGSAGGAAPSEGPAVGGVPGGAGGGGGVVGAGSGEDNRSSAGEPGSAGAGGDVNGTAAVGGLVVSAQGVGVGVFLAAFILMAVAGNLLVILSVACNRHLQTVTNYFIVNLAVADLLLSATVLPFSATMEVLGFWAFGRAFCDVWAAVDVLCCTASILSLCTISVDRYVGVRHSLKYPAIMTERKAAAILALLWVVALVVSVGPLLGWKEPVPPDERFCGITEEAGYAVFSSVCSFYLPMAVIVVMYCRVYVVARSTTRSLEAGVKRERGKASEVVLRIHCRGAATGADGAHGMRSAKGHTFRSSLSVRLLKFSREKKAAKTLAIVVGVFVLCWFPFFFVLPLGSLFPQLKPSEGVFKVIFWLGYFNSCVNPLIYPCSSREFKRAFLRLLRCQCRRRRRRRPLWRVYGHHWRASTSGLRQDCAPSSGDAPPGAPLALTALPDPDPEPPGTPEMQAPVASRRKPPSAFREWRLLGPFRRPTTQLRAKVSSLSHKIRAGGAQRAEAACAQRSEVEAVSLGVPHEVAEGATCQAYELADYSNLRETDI
The test can be described thus: Displacement of [125I]BE2254 from human alpha1d receptor expressed in HEK293 cells. It is filed as cell-based. Summed up:
(§1)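 Membranes from HEK293 cells stably transfected with human α1A, α1B or α1D receptor cDNA, selected under 400 µg/mL geneticin. Competition against 50 pM [125I]BE2254; nonspecific binding defined with 10 µM phentolamine. Curves fitted by nonlinear regression. Mean ± SE of three experiments run in duplicate.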

Test [5] addresses T5, Alpha-1B adrenergic receptor (Homo sapiens, UniProt P35368).
T5 sequence (P35368 whole entry): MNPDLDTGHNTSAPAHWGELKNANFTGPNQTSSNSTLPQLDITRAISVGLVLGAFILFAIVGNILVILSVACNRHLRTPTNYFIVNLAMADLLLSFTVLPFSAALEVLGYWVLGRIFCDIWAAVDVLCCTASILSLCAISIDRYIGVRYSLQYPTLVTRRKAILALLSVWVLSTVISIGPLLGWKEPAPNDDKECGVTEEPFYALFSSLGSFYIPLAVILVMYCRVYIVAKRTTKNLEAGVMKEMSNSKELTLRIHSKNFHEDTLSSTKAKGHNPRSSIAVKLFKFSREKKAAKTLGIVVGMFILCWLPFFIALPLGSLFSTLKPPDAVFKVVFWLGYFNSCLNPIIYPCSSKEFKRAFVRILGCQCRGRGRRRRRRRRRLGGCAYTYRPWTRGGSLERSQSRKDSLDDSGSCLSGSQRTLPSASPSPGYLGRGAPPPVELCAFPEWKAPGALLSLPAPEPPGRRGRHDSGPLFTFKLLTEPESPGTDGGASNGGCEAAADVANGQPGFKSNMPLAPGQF
Kind of test: Displacement of [125I]BE2254 from human alpha1b receptor expressed in HEK293 cells. It is filed as cell-based. Summed up:
as §1

Test [6] concerns the target T6, Alpha-1A adrenergic receptor (Homo sapiens, UniProt P35348).
T6 sequence (P35348 whole entry): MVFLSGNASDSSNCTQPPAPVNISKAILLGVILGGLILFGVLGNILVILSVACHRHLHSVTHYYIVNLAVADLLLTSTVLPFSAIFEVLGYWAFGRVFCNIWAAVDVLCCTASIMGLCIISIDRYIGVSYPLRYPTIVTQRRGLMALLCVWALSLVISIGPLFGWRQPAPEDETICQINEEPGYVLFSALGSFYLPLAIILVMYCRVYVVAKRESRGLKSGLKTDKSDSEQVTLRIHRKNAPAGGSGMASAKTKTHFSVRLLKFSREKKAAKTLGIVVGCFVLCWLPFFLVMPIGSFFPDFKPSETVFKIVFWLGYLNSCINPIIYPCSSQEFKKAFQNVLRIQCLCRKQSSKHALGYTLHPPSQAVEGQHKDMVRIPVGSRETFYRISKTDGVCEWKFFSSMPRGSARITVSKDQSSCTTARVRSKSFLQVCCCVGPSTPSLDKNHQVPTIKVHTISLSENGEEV
The test can be described thus: Displacement of [125I]BE2254 from human alpha1a receptor expressed in HEK293 cells. It is filed as cell-based. Summed up: as §1

The structures appear in SMILES notation.

As to `COc1ccccc1N1CCN(CCn2c(=O)[nH]c3c(sc4ccccc43)c2=O)CC1`, the pKb was determined as 8.44 in test [1], 8.61 in test [2] and 8.89 in test [3].
With `COc1ccccc1N1CCN(CCn2c(=O)[nH]c3c(sc4ccc(NC(=O)c5ccccc5)cc43)c2=O)CC1`, the Ki was 0.575 nM in test [4], 10 nM in test [5] and 1.1 nM in test [6].
Taken in the same sequence, the figures for `COc1ccccc1N1CCN(CCn2c(C)nc3c(sc4ccc(NC(=O)c5ccccc5)cc43)c2=O)CC1` were 5.01 nM, 38.9 nM and 3.89 nM.
`COc1ccccc1N1CCN(CCn2c(C)nc3c(sc4ccc(NC(=O)CCCC(=O)NCc5ccccc5)cc43)c2=O)CC1`: the values for the Ki in test [4], in test [5] and in test [6] were 5.5 nM, 19.1 nM and 3.55 nM, respectively.
Taken in the same sequence, the figures for `COc1ccccc1N1CCN(CCn2c(=O)[nH]c3c(sc4ccc(NC(=O)Cc5ccccc5)cc43)c2=O)CC1` were 0.912 nM, 28.2 nM and 1.48 nM.
The corresponding values for `COc1ccccc1N1CCN(CCn2c(=O)[nH]c3c(sc4ccc(NC(=O)CCCN(C)Cc5ccccc5)cc43)c2=O)CC1` are 4.07 nM, 7.41 nM and 6.92 nM.
Taken in the same sequence, the figures for `COc1ccccc1N1CCN(CCn2c(=O)[nH]c3c(sc4ccc(NC(=O)CCCN(C)C)cc43)c2=O)CC1` were 1.66 nM, 1.66 nM and 1.7 nM.
Regarding `COc1ccccc1N1CCN(CCn2c(=O)[nH]c3c(sc4ccc(NC(=O)CCC(=O)NCc5ccccc5)cc43)c2=O)CC1`, the Ki in test [4] is 0.372 nM; in test [5], 2.69 nM; in test [6] it was 1.1 nM.
The corresponding values for `COc1ccccc1N1CCN(CCn2c(C)nc3c(sc4ccc(NC(=O)CCCC(=O)NCCc5ccccc5)cc43)c2=O)CC1` are 0.759 nM, 6.46 nM and 0.912 nM.
On to `COc1ccccc1N1CCN(CCn2c(=O)[nH]c3c(sc4ccc(NC(=O)CCCC(=O)NCCc5ccccc5)cc43)c2=O)CC1`, for which the Ki in test [4] is 1 nM; in test [5] it was 6.46 nM; in test [6] it was 1.62 nM.
`COc1ccccc1N1CCN(CCn2c(=O)[nH]c3c(sc4ccc(NC(=O)CCCc5ccccc5)cc43)c2=O)CC1`: the Ki was 3.24 nM in test [4], 33.9 nM in test [5] and 7.08 nM in test [6].
The corresponding values for `COc1ccccc1N1CCN(CCn2c(C)nc3c(sc4ccc(NC(=O)Cc5ccccc5)cc43)c2=O)CC1` are 3.31 nM, 30.2 nM and 3.39 nM.
Taken in the same sequence, the figures for `COc1ccccc1N1CCN(CCn2c(C)nc3c(sc4ccc(NC(=O)CCCNC(=O)Cc5ccccc5)cc43)c2=O)CC1` were 2.29 nM, 7.59 nM and 1 nM.
The corresponding values for `COc1ccccc1N1CCN(CCn2c(=O)[nH]c3c(sc4ccc(NC(=O)CCCCc5ccccc5)cc43)c2=O)CC1` are 1.17 nM, 36.3 nM and 5.25 nM.
